Results: ChEMBL document CHEMBL2412990, “Synthesis and pharmacological evaluation of new N-phenylpiperazine derivatives designed as homologues of the antipsychotic lead compound LASSBio-579” (Eur J Med Chem, 2013)
Activity calls are given as the source filed them.

Legend:
[1] = test system: Alpha-2 adrenergic receptor (Rattus norvegicus); test: Antagonist activity at alpha2 adrenoreceptor in rat brain cortical membranes assessed as inhibition of [3H]-RX821002 binding to receptor after 45 mins by competition assay in presence of GTP
Mus musculus = test: Antipsychotic activity in ip dosed CF1 mouse assessed as prevention of ketamine-induced hyperlocomotion compound administered 30 mins prior ketamine challenge measured for 20 mins post challenge; type: functional, organism-based
In short: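 Mice were pretreated (reference drug orally after 2 h fast; test compound i.p.) and placed in the arena centre. Ketamine 10 mg/kg s.c. was given 30 min later. A blinded observer counted total square crossings over 20 min in a dimly lit room. n = 7–8. Analysed by one-way ANOVA with Newman-Keuls post hoc test.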

[2] = target: 5-hydroxytryptamine receptor 2A (Rattus norvegicus) (UniProt P14842); test: Antagonist activity at 5HT2A receptor in rat brain cortical membranes assessed as inhibition of [3H]-ketanserin binding to receptor after 15 mins by competition assay in presence of GTP; type: cell membranes
In short: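 Rat cortical membranes, 150 µg protein, with 1 nM [3H]-ketanserin and 100 nM prazosin in 50 mM Tris-HCl pH 7.4, 37 °C, 15 min. Non-specific binding was defined with ketanserin. For the GTP shift, paired competition curves were run without and with guanylyl nucleotide (0.1 mM Gpp(NH)p or 1 mM GTP).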

[3] = target: T1, 5-hydroxytryptamine receptor 1A (Rattus norvegicus) (UniProt P19327); test: Partial agonist activity at 5HT1A receptor in rat brain hippocampal membranes assessed as inhibition of [3H]-8-OH-DPAT binding to receptor after 15 mins by competition assay; type: cell membranes
T1 sequence (whole entry): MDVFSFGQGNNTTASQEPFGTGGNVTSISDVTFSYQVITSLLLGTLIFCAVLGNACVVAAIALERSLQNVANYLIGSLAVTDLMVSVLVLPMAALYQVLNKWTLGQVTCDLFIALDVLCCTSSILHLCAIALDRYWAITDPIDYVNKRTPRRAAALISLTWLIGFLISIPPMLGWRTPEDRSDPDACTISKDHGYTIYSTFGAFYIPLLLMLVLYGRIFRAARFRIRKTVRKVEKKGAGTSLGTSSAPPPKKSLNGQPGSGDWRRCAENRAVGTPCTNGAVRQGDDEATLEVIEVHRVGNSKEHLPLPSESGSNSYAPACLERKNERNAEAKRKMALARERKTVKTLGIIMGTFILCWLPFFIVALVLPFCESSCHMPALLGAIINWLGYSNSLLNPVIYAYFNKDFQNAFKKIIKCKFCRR
In short: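 Hippocampal membranes, 40 µg protein, incubated with 1 nM [3H]-8-OH-DPAT at 37 °C for 15 min under yellow light. Buffer was 50 mM Tris-HCl pH 7.4 with 1 mM CaCl2, 1 mM MnCl2 and pargyline. Non-specific binding was defined with 5-HT. Filters were soaked in 0.5% polyethyleneimine. IC50 came from nonlinear regression fitted with one or two sites. Ki by Cheng-Prusoff, using Kd from saturation experiments.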

[4] = test system: Alpha-2 adrenergic receptor (Rattus norvegicus); test: Antagonist activity at alpha2 adrenoreceptor in rat brain cortical membranes assessed as inhibition of [3H]-RX821002 binding to receptor after 45 mins by competition assay in absence of GTP

Sequence of 5-hydroxytryptamine receptor 2A (Rattus norvegicus) (P14842 whole entry): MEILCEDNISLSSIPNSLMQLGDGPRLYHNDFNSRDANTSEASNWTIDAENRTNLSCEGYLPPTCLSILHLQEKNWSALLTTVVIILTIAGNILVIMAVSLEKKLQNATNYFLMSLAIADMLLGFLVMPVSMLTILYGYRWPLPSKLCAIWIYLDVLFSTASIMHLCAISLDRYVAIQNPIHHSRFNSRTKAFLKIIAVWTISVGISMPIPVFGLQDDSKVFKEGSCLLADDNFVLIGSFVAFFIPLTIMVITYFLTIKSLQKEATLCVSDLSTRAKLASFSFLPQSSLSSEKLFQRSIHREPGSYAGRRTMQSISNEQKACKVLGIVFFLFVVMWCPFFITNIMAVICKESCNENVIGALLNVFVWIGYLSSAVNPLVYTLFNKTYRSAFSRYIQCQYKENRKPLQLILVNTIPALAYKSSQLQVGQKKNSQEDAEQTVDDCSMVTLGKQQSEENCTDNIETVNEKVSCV

Clc1ccc(-n2cc(CCCCN3CCN(c4ccccc4)CC3)cn2)cc1
active: inhibition [1] | Activity (Mus musculus) Dose-dependent effect | inhibition [2] | inhibition [3] | inhibition [4]
